pKd: −log10 of the molar value.
Key:
Acinetobacter baumannii [1] = assay: Antibacterial activity against Acinetobacter baumannii ATCC 17978 after 16 to 18 hrs by microbroth dilution method; format: functional
In short: (§1)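 Broth microdilution in Mueller–Hinton broth following CLSI recommendations. Strains came from ATCC or CCUG collections or the authors' clinical isolates. Compounds were dissolved in DMSO as a 100 mg/ml stock and then diluted in culture medium. Inoculum was 5 × 10⁴ CFU/well. MIC was read after 16–18 h incubation at 35–37 °C.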

Aeromonas hydrophila = assay: Antibacterial activity against Aeromonas hydrophila ATCC 7966 after 16 to 18 hrs by microbroth dilution method; format: functional; in short: as §1
[2] = system: Elizabethkingia meningoseptica; assay: Antibacterial activity against Elizabethkingia meningoseptica CCUG 4310 after 16 to 18 hrs by microbroth dilution method; format: functional; in short: as §1
Escherichia coli = assay: Antibacterial activity against Escherichia coli CCUGT after 16 to 18 hrs by microbroth dilution method; format: functional; in short: as §1
Klebsiella pneumoniae [3] = assay: Antibacterial activity against Klebsiella pneumoniae ATCC 13833 after 16 to 18 hrs by microbroth dilution method; format: functional; in short: as §1
Pseudomonas aeruginosa [4] = assay: Antibacterial activity against Pseudomonas aeruginosa ATCC 27853 after 16 to 18 hrs by microbroth dilution method; format: functional; in short: as §1
Bacillus subtilis = assay: Antibacterial activity against Bacillus subtilis ATCC 6633 after 16 to 18 hrs by microbroth dilution method; format: functional; in short: as §1
Enterococcus faecalis = assay: Antibacterial activity against Enterococcus faecalis ATCC 19433 after 16 to 18 hrs by microbroth dilution method; format: functional; in short: as §1
Staphylococcus aureus [5] = assay: Antibacterial activity against Staphylococcus aureus ATCC 25923 after 16 to 18 hrs by microbroth dilution method; format: functional
In short: (§2)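 Broth microdilution MIC per CLSI in Mueller–Hinton broth. Inoculum 5 × 10⁴ CFU/well. Compounds dissolved in DMSO at 100 mg/ml, then diluted in culture medium. Plates incubated 16–18 h at 35–37 °C before reading the MIC. Strains were taken from ATCC or CCUG collections or from the authors' clinical isolate collection.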

[6] = system: Staphylococcus epidermidis; assay: Antibacterial activity against Staphylococcus epidermidis ATCC 14990 after 16 to 18 hrs by microbroth dilution method; format: functional; in short: as §1
Streptococcus pyogenes = assay: Antibacterial activity against Streptococcus pyogenes ATCC 12344 after 16 to 18 hrs by microbroth dilution method; format: functional; in short: as §1
Acinetobacter baumannii [7] = assay: Antibacterial activity against penicillin/expanded-spectrum cephalosporin/carbapenem/aztreonam/aminoglycoside/fluoroquinolone/fosfomycin/trimethoprim/sulfamethoxazole-resistant Acinetobacter baumannii AC-54/97 after 16 to 18 hrs by microbroth dilution method; format: functional; in short: as §2
[8] = system: Achromobacter xylosoxidans; assay: Antibacterial activity against penicillin/expanded-spectrum cephalosporin/carbapenem/aminoglycoside-resistant Achromobacter xylosoxidans AX 22 after 16 to 18 hrs by microbroth dilution method; format: functional; in short: as §2
Alcaligenes faecalis = assay: Antibacterial activity against expanded-spectrum cephalosporin/carbapenem/monobactam-resistant Alcaligenes faecalis 424/98 after 16 to 18 hrs by microbroth dilution method; format: functional; in short: as §2
Enterobacter cloacae = assay: Antibacterial activity against penicillin/CEPH/carbapenem/aminoglycoside/fluoroquinolone-resistant Enterobacter cloacae VA-417/02 after 16 to 18 hrs by microbroth dilution method; format: functional; in short: as §2
Klebsiella pneumoniae [9] = assay: Antibacterial activity against penicillin/expanded-spectrum cephalosporin/carbapenem/aminoglycoside/fluoroquinolone/trimethoprim/sulfamethoxazole-resistant Klebsiella pneumoniae 7023 after 16 to 18 hrs by microbroth dilution method; format: functional; in short: as §2
Pseudomonas aeruginosa [10] = assay: Antibacterial activity against penicillin/expanded-spectrum cephalosporin/carbapenem/aminoglycoside-resistant Pseudomonas aeruginosa 101/1477 after 16 to 18 hrs by microbroth dilution method; format: functional; in short: as §2
Pseudomonas aeruginosa [11] = assay: Antibacterial activity against penicillin/expanded-spectrum cephalosporin/carbapenem/monobactam/aminoglycoside/fluoroquinolone-resistant Pseudomonas aeruginosa VR-143/97 after 16 to 18 hrs by microbroth dilution method; format: functional; in short: as §2
[12] = system: Stenotrophomonas maltophilia; assay: Antibacterial activity against penicillin/expanded-spectrum cephalosporin/carbapenem/monobactam/aminoglycoside/trimethoprim/sulfamethoxazole/fosfomycin-resistant Stenotrophomonas maltophilia 634/08 after 16 to 18 hrs by microbroth dilution method; format: functional; in short: as §2
Staphylococcus aureus [13] = assay: Antibacterial activity against penicillin-resistant Staphylococcus aureus ATCC 43300 after 16 to 18 hrs by microbroth dilution method; format: functional; in short: as §2
Staphylococcus aureus [14] = assay: Antibacterial activity against glycopeptide-resistant Staphylococcus aureus ATCC 700699 (VanA) after 16 to 18 hrs by microbroth dilution method; format: functional; in short: as §2
[15] = system: Staphylococcus haemolyticus; assay: Antibacterial activity against aminoglycoside-resistant Staphylococcus haemolyticus SI-6/2011 after 16 to 18 hrs by microbroth dilution method; format: functional; in short: as §2
Staphylococcus warneri = assay: Antibacterial activity against penicillin/aminoglycoside-resistant Staphylococcus warneri SI-5/2011 after 16 to 18 hrs by microbroth dilution method; format: functional; in short: as §2
Staphylococcus hominis = assay: Antibacterial activity against linezolid-resistant Staphylococcus hominis SI-7/2011 after 16 to 18 hrs by microbroth dilution method; format: functional; in short: as §2
[16] = Apparent permeability of the compound at pH 7.4 after 5 hrs by PAMPA; format: physicochemical
In short: (§3)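 Parallel artificial membrane permeability assay run at physiological pH 7.4 and at alkaline pH 10.0, the duodenal-like condition, as a gastrointestinal permeability model. Apparent permeability (P_app) is reported in nm/s, together with the percentage of compound retained in the membrane.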

[17] = Apparent permeability of the compound at pH 10.0 after 5 hrs by PAMPA; format: physicochemical; in short: as §3
[18] = Apparent permeability of the compound assessed as membrane retention at pH 7.4 after 5 hrs by PAMPA; format: physicochemical; conditions: pH 7.4, 5 h; in short: as §3
[19] = Apparent permeability of the compound assessed as membrane retention at pH 10.0 after 5 hrs by PAMPA; format: physicochemical; conditions: pH 10, 5 h; in short: as §3
[20] = Solubility of the compound in pure water at 1.2 mg after 24 to 36 hrs by LC-MS/MS analysis; format: physicochemical
[21] = Metabolic stability in human liver microsomes after 60 mins by LC-UV-MS analysis; format: ADME; conditions: read-out: Stability
Albumin = Albumin (Homo sapiens, UniProt P02768); assay: Binding affinity to human serum albumin after 30 mins by fluorescence spectroscopic analysis; format: ADME
[22] = Cytotoxicity against human HeLa cells after 24 hrs; format: cell-based
[23] = Cytotoxicity against human HeLa cells after 48 hrs; format: cell-based
[24] = Ratio of CC50 for human HeLa cells to MIC for Escherichia coli CCUGT
[25] = Ratio of CC50 for human HeLa cells to MIC for Klebsiella pneumoniae 7023

Albumin, sequence (P02768 whole entry): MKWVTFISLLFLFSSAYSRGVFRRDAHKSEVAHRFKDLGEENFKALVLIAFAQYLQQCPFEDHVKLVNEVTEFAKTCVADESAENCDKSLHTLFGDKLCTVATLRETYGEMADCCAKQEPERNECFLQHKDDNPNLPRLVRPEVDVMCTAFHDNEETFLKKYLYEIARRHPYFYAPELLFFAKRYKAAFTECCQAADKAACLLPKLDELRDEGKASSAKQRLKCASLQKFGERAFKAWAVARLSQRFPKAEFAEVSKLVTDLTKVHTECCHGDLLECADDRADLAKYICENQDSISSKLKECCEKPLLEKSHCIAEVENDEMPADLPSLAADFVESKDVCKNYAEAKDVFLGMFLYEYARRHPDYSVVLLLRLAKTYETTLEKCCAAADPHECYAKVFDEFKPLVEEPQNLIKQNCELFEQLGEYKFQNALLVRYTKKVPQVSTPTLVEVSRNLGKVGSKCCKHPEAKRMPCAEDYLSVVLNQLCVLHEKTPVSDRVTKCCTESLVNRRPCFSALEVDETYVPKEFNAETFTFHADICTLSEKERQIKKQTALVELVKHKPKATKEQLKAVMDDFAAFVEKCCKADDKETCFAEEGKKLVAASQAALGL

Q: Which MIC (Acinetobacter baumannii [1]) does the source give for `N=C(N)NCCCCCCCCNCCCCCCCCNC(=N)NCC1CC1.O=C(O)C(F)(F)F.O=C(O)C(F)(F)F.O=C(O)C(F)(F)F` here?
A: 4 µg/mL

Q: And the MIC (Aeromonas hydrophila)?
A: 8 µg/mL

Q: And the MIC [2]?
A: 32 µg/mL

Q: And the MIC (Escherichia coli)?
A: 0.5 µg/mL

Q: And the MIC (Klebsiella pneumoniae [3])?
A: 1 µg/mL

Q: And the MIC (Pseudomonas aeruginosa [4])?
A: 8 µg/mL

Q: And the MIC (Bacillus subtilis)?
A: 0.5 µg/mL

Q: What about the MIC (Enterococcus faecalis) of the same compound?
A: 1 µg/mL

Q: What about the MIC (Staphylococcus aureus [5]) of the same compound?
A: 4 µg/mL

Q: And the MIC [6]?
A: 0.5 µg/mL

Q: What about the MIC (Streptococcus pyogenes) of the same compound?
A: < 0.125 µg/mL

Q: And the MIC (Acinetobacter baumannii [7])?
A: 4 µg/mL

Q: And the MIC [8]?
A: 4 µg/mL

Q: And the MIC (Alcaligenes faecalis)?
A: 4 µg/mL

Q: What about the MIC (Enterobacter cloacae) of the same compound?
A: 2 µg/mL

Q: And the MIC (Klebsiella pneumoniae [9])?
A: 2 µg/mL

Q: And the MIC (Pseudomonas aeruginosa [10])?
A: 8 µg/mL

Q: And the MIC (Pseudomonas aeruginosa [11])?
A: 8 µg/mL

Q: And the MIC [12]?
A: 4 µg/mL

Q: And the MIC (Staphylococcus aureus [13])?
A: 4 µg/mL

Q: And the MIC (Staphylococcus aureus [14])?
A: 4 µg/mL

Q: What about the MIC [15] of the same compound?
A: 2 µg/mL

Q: And the MIC (Staphylococcus warneri)?
A: 2 µg/mL

Q: And the MIC (Staphylococcus hominis)?
A: 2 µg/mL

Q: And the Papp at 5 h [16]?
A: 0.95 ×10⁻⁶ cm/s

Q: What about the Papp at 5 h [17] of the same compound?
A: 16.7 ×10⁻⁶ cm/s

Q: And the Papp [18]?
A: 8.8%

Q: What about the Papp [19] of the same compound?
A: 60.6%

Q: And the solubility [20]?
A: 966 µg/mL

Q: What about the remaining at 1 h [21] of the same compound?
A: > 99%

Q: And the pKd (Albumin)?
A: 4.58

Q: What about the CC50 at 24 h [22] of the same compound?
A: 92.6 µM

Q: What about the CC50 at 48 h [23] of the same compound?
A: 62 µM

Q: And the Ratio [24]?
A: >=70

Q: And the Ratio [25]?
A: >=70

Q: What does the source list for `C=C(C)CNC(=N)NCCCCCCCCN1CCCCCCCCNC(=N)NC1=O.O=C(O)C(F)(F)F.O=C(O)C(F)(F)F`?
A: MIC (Acinetobacter baumannii [1]): 8 µg/mL; MIC (Aeromonas hydrophila): 4 µg/mL; MIC [2]: 32 µg/mL; MIC (Escherichia coli): 0.5 µg/mL; MIC (Klebsiella pneumoniae [3]): 1 µg/mL; MIC (Pseudomonas aeruginosa [4]): 8 µg/mL; MIC (Bacillus subtilis): 0.5 µg/mL; MIC (Enterococcus faecalis): 1 µg/mL; MIC [6]: 0.5 µg/mL; MIC (Streptococcus pyogenes): 0.5 µg/mL; MIC (Acinetobacter baumannii [7]): 4 µg/mL; MIC [8]: 8 µg/mL; MIC (Alcaligenes faecalis): 4 µg/mL; MIC (Enterobacter cloacae): 1 µg/mL; MIC (Klebsiella pneumoniae [9]): 1 µg/mL; MIC (Pseudomonas aeruginosa [10]): 8 µg/mL; MIC (Pseudomonas aeruginosa [11]): 8 µg/mL; MIC [12]: 4 µg/mL

From ChEMBL document CHEMBL3352312, “Synthesis of linear and cyclic guazatine derivatives endowed with antibacterial activity” (Bioorg Med Chem Lett, 2014)
